For 13 compounds, IC50 results are on record in ChEMBL document CHEMBL1122048, “Adriamycin analogues. Preparation of 9,10-anhydrodaunorubicin, 9,10-anhydroadriamycin, and some related compounds” (1982).

Some results are limits rather than exact numbers.

The assay relates to CCRF-CEM. The assay can be described thus: In vitro growth inhibitory activity against CCRF-CEM (human lymphoblastic leukemic) cells. Particulars: read-out: ID50 (the source's name). The class given is functional. The essentials:
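Human lymphoblastic leukemia CCRF-CEM cultures exposed to drug for 48 h. The value is the concentration inhibiting culture growth by 50% relative to untreated controls.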
As for `COc1cccc2c1C(=O)c1c(O)c3c(c(O)c1C2=O)C=C(C(C)=O)C[C@@H]3OC1CC(NC(=O)C(F)(F)F)C(O)C(C)O1` (stereo partly drawn), the IC50 worked out at 2560 nM.

For `COc1cccc2c1C(=O)c1c(O)c3c(c(O)c1C2=O)CC(C(C)=O)C[C@@H]3OC1CC(NC(=O)C(F)(F)F)C(O)C(C)O1` (stereo partly drawn), the IC50 amounted to 3950 nM.

Consider `COc1ccc(C(OCC(=O)C2=Cc3c(O)c4c(c(O)c3[C@@H](OC3CC(N)C(O)C(C)O3)C2)C(=O)c2c(OC)cccc2C4=O)(c2ccccc2)c2ccccc2)cc1` (stereo partly drawn), for which the IC50 is over 5000 nM.

Turning to `COc1cccc2c1C(=O)c1c(O)c3c(c(O)c1C2=O)C[C@@](O)(C(C)=O)C[C@@H]3O[C@H]1C[C@H](N)[C@H](O)[C@H](C)O1` [DAUNORUBICIN], the IC50 came out at 40 nM.

For the compound `COc1ccc(C(OCC(=O)C2=Cc3c(O)c4c(c(O)c3[C@@H](OC3CC(NC(=O)C(F)(F)F)C(O)C(C)O3)C2)C(=O)c2c(OC)cccc2C4=O)(c2ccccc2)c2ccccc2)cc1` (stereo partly drawn), the IC50 is over 5000 nM.

Turning to `CCCCC(=O)OCC(=O)C1=Cc2c(O)c3c(c(O)c2[C@@H](OC2CC(NC(=O)C(F)(F)F)C(O)C(C)O2)C1)C(=O)c1c(OC)cccc1C3=O` (stereo partly drawn), the IC50 was 2700 nM.

`CCCCC(=O)OCC(=O)[C@]1(O)Cc2c(O)c3c(c(O)c2[C@@H](OC2CC(NC(=O)C(F)(F)F)C(O)C(C)O2)C1)C(=O)c1c(OC)cccc1C3=O` (stereo partly drawn): the IC50 came to 230 nM.

In the case of `CCCCC(=O)OCC(=O)[C@@H]1Cc2c(O)c3c(c(O)c2[C@@H](OC2CC(NC(=O)C(F)(F)F)C(O)C(C)O2)C1)C(=O)c1c(OC)cccc1C3=O` (stereo partly drawn), the IC50 worked out at 4710 nM.

Consider `COc1cccc2c1C(=O)c1c(O)c3c(c(O)c1C2=O)C[C@@](O)(C(=O)CO)C[C@@H]3O[C@H]1C[C@H](N)[C@H](O)[C@H](C)O1` [DOXORUBICIN], for which the IC50 turned out to be 66 nM.

For `COc1cccc2c1C(=O)c1c(O)c3c(c(O)c1C2=O)C=C(C(=O)CO)C[C@@H]3OC1CC(N)C(O)C(C)O1` (stereo partly drawn), the IC50 was determined as 2310 nM.

Consider `COc1cccc2c1C(=O)c1c(O)c3c(c(O)c1C2=O)C[C@@H](C(C)=O)CC3`, for which the IC50 is over 10000 nM.

Turning to `COc1cccc2c1C(=O)c1c(O)c3c(c(O)c1C2=O)C=C(C(C)=O)CC3`, the IC50 is over 10000 nM.

Regarding `COc1cccc2c1C(=O)c1c(O)c3c(c(O)c1C2=O)C=C(C(C)=O)C[C@@H]3O`, the IC50 was 10000 nM.
